Assay results published in PubChem BioAssay.
Active and inactive are the calls of the source.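 How the source made its calls, unless noted: active means viability at or under a set limit in both replicates, limit being median viability minus 3 SD (cut at about 48% in these data, passing the limit was not always enough); inconclusive means at or under the limit in just one replicate; inactive means at or above the limit in both replicates.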

Columns and labels:
[1] = Her2 expression decrease, cell viability multiplex – SKBR3 breast tumor cells, AlphaScreen, ATP viability, primary screen (AID 461;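 active means Her2 level under about 52% in both replicate screens, with viability over 70% of control, limit read from the data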;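 on Her2 level: lower value means less Her2 protein in the cells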;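 on viability: percent of carrier control wells set as 100% viability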); details: SKBR3 Her2 protein level, 18-24 h, measured here: SKBR3 viability, ATP luminescence, at 10 µM
[2] = biological target: Receptor tyrosine-protein kinase erbB-2 (Homo sapiens) (UniProt P04626); assay: as above; details: 18-24 h, at 10 µM, stronger effect = lower value
Receptor tyrosine-protein kinase erbB-2 (Homo sapiens), sequence (P04626 whole entry, looked up): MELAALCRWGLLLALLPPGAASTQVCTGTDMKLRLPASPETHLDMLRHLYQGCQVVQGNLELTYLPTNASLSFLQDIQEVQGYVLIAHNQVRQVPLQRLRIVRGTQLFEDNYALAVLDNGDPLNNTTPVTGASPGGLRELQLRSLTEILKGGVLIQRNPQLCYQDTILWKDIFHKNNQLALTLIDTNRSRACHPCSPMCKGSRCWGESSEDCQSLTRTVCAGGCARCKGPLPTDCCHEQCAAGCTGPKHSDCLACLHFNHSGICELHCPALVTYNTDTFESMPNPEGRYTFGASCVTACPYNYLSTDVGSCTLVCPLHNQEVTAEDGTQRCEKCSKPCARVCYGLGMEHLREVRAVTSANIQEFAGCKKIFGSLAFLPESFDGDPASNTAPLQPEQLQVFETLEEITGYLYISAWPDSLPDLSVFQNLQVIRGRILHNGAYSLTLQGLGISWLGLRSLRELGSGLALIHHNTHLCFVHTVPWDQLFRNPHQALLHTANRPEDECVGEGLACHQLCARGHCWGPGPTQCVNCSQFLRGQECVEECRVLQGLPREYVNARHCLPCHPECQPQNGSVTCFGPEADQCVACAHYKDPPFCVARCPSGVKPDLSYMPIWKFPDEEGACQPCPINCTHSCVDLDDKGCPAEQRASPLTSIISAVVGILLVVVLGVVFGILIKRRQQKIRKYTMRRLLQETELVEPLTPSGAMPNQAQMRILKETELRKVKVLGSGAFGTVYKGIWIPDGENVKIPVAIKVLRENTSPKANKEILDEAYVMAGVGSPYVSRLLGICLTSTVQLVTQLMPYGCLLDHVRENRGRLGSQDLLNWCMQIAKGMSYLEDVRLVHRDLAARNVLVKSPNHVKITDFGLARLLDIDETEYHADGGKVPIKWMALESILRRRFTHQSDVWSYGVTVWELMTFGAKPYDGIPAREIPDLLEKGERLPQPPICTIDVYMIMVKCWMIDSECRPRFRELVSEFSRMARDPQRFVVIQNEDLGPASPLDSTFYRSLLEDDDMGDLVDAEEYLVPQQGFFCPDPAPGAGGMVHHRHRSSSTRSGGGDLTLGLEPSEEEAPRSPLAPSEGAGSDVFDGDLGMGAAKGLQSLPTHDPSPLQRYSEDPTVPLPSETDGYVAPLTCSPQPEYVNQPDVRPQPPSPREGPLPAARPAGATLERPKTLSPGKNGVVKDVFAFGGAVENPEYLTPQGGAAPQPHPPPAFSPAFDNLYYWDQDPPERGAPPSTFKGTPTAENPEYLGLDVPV

[3] = reduced viability of SK-BR-3 breast cancer cells – cell-based, 24 h, human, pilot screen (AID 572;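 active means viability at or below 10% of carrier control in both of two separate runs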;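 further: compound exposure lasted between 18 and 24 h rather than exactly 24 h; 100% = carrier-treated control wells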); details: SK-BR-3 viability, CellTiter-Glo luminescence, at 10 µM, stronger effect = lower value
[4] = HUVEC growth inhibition – cell-based, human, primary screen (AID 575;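 active means viability at or below 30% in both replicate assays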;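 further: 100% = median of untreated cell wells with 0.1% DMSO on each plate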); details: HUVEC proliferation, CellTiter-Glo luminescence, 72 h; at 10 µM; stronger effect = lower value
In short: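 Assay system: primary human umbilical vein endothelial cells / Buffer or medium: endothelial basal medium with 2% FBS plus growth supplements / Compound dosing: one dose, 10 µM final, 0.1% DMSO / Timing: 72 h treatment at 37 °C / Signal: CTG luminescence / Benchmarks: 32 DMSO-only cell-control wells (high), 32 MePR drug-control wells (low) per plate / Plate: collagen-coated 384-well format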

[5] = H69AR cell proliferation blockers – human, duplicate replicates, primary screen (AID 580); details: H69AR lung tumor cells viability, ATP luminescence, 72 h; at 10 µM; stronger effect = lower value;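 further: 100% = mean luminescence of untreated wells and 0% = no signal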
[6] = MRP1 drug-resistance reversers in H69AR cells – cell-based, doxorubicin co-treatment, pilot screen (AID 601;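 active means viability loss from added drug above about 55%, and viability with drug at most 40%, in both replicates, limit read from the data, passing the limit was not always enough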); details: CellTiter-Glo, 72 h, at 10 µM; for differential viability (reversal): stronger effect = higher value
[7] = yeast transport mutant growth inhibition pilot in 384-well plates, post-Golgi transport modulator project (AID 636; in the data active means inhibition above about 31%); details: absorbance 615 nm, about 18 h, stronger effect = higher value
[8] = growth suppression of yeast trafficking mutant, preliminary HTS, modulators of trafficking downstream of Golgi apparatus project, 1536-format plate, OD 615 nm (AID 637; in the data active means inhibition above about 30%); details: yeast transport mutant growth, absorbance 615 nm, 18 h; stronger effect = higher value
[9] = H69AR cells + 2 uM doxorubicin, measured here: viability with 2 uM doxorubicin, stronger effect = lower value
[10] = H69AR cells, compound alone cytotoxicity

SMILES | viability [1] [%] | Her2 level [2] | viability [3] | viability [4] | viability [5] | differential viability (reversal) ([6]; H69AR cells + 2 uM doxorubicin) | viability [6, 9] [%] | viability [6, 10] [%] | inhibition [7] | inhibition [8]
FC(F)(F)C(F)(F)C(F)(F)c1nnc2ccc(N3CCOCC3)nn12 | 97.5 | 118% (inactive) | 97.5% (inactive) | 84.8% (inactive) | 83.7% (inactive) | -0.265% (inactive) | 83.9 | 83.7 | 4.21% (inactive) | 7.94% (inactive)
CCCC(=O)Nc1ccc(OCC(=O)OC)cc1 | 99.5 | 78.5% (inactive) | 99.5% (inactive) | 89.9% (inactive) | 98.9% (inactive) | 5.34% (inactive) | 93.6 | 98.9 | -3.95% (inactive) | 0.79% (inactive)
CCOc1ccccc1N1CCN(C(=O)c2ccncc2)CC1 | 97 | 100% (inactive) | 97% (inactive) | 90.2% (inactive) | 93.6% (inactive) | 13.4% (inactive) | 80.2 | 93.6 | -2.99% (inactive) | -9.34% (inactive)
CCC(C)OC(=O)c1[nH]c2c(c1C)C(=O)CC(c1ccc(N(C)C)cc1)C2 (stereo not given) | 88.5 | 73% (inactive) | 88.5% (inactive) | 57.9% (inactive) | 27.6% (active) | -47.7% (inactive) | 75.3 | 27.6 | -2.93% (inactive) | 24.8% (inactive)
O=C(NCC1CCCO1)c1cccc(N2C(=O)C3C4C=CC(C4)C3C2=O)c1 (stereo not given) | 110 | 94% (inactive) | 110% (inactive) | 98.4% (inactive) | 100% (inactive) | 10.3% (inactive) | 89.8 | 100 | -6.4% (inactive) | -9.84% (inactive)
COC(=O)CN(c1ccc(F)cc1)S(=O)(=O)c1ccccc1 | 91.5 | 109% (inactive) | 91.5% (inactive) | 122% (inactive) | 92.1% (inactive) | -0.7% (inactive) | 92.8 | 92.1 | 0.13% (inactive) | -3.93% (inactive)
Cc1cccc(NC(=O)CC2NC3CCCCC3NC2=O)c1 (stereo not given) | 99.5 | 102% (inactive) | 99.5% (inactive) | 96.7% (inactive) | 93.6% (inactive) | 2.89% (inactive) | 90.7 | 93.6 | -3.42% (inactive) | -1.17% (inactive)
O=C1NC(=O)C2(CCC(C(=O)O)C2)N1 (stereo not given) | 93.5 | 84% (inactive) | 93.5% (inactive) | 96.4% (inactive) | 94.2% (inactive) | -0.33% (inactive) | 94.5 | 94.2 | -5.73% (inactive) | 2.46% (inactive)
O=C(CSc1nnnn1C1CCCC1)NCc1ccc2c(c1)OCO2 | 86 | 89% (inactive) | 86% (inactive) | 93.7% (inactive) | 102% (inactive) | 3.33% (inactive) | 98.6 | 102 | -6.22% (inactive) | 2.46% (inactive)
O=S(=O)(c1ccc(OCC(O)CN2CCN(c3ccccc3)CC2)cc1)N1CCOCC1 (stereo not given) | 100 | 90% (inactive) | 100% (inactive) | 110% (inactive) | 96.4% (inactive) | 5.24% (inactive) | 91.2 | 96.4 | -7.57% (inactive) | -3.67% (inactive)
Cc1ccc2[nH]c(=O)c(CN(CCCO)S(=O)(=O)c3c(C)ccc4nsnc34)cc2c1 | 91 | 92.5% (inactive) | 91% (inactive) | 95.1% (inactive) | 96.8% (inactive) | 4.04% (inactive) | 92.8 | 96.8 | -1.18% (inactive) | -4.44% (inactive)
COC(=O)c1cc(OC)c(OC)cc1NC(=O)CC1CCCCC1 | 104 | 96.5% (inactive) | 104% (inactive) | 99.3% (inactive) | 103% (inactive) | 9.91% (inactive) | 93.6 | 103 | 0.79% (inactive) | -2.9% (inactive)
O=C(CNS(=O)(=O)c1ccccc1)NCc1ccccn1 | 84 | 76.5% (inactive) | 84% (inactive) | 96.2% (inactive) | 102% (inactive) | 8.75% (inactive) | 93.2 | 102 | -2.27% (inactive) | 1.45% (inactive)
CC1(C)Cc2noc(N)c2C(C)(C)N1OC(=O)c1cccs1 | 103 | 95.5% (inactive) | 103% (inactive) | 99.1% (inactive) | 102% (inactive) | 8.28% (inactive) | 94.2 | 102 | -4.08% (inactive) | -5.08% (inactive)
CCn1c(CCC(=O)Nc2nc3c(s2)CCCC3)nc2cc(S(=O)(=O)N(C)C)ccc21 | 89.5 | 80% (inactive) | 89.5% (inactive) | 59.9% (inactive) | 85.4% (inactive) | 18.7% (inactive) | 66.7 | 85.4 | 5.27% (inactive) | -3.11% (inactive)
CCc1cc2c(=O)c(-c3cscn3)coc2cc1O | 108 | 96% (inactive) | 108% (inactive) | 63.5% (inactive) | 88.8% (inactive) | -13% (inactive) | 102 | 88.8 | -1.32% (inactive) | 2.95% (inactive)

SMILES | viability [1] [%] | Her2 level [2] | viability [3] | viability [4] | viability [5] | differential viability (reversal) ([6]; H69AR cells + 2 uM doxorubicin) | viability [6, 9] [%] | viability [6, 10] [%] | inhibition [7] | inhibition [8]
CCOCCn1c(CN2CCN(c3cccc(Cl)c3)CC2)nc2c1c(=O)n(C)c(=O)n2C | 85 | 110% (inactive) | 85% (inactive) | 94.5% (inactive) | 80.1% (inactive) | 41.5% (inactive) | 38.6 | 80.1 | -3.07% (inactive) | -6.17% (inactive)
Cc1ccc(S(=O)(=O)N(C)c2ccc(OCC(=O)OCc3c(C)noc3C)cc2)cc1 | 92.5 | 97% (inactive) | 92.5% (inactive) | 95.4% (inactive) | 105% (inactive) | 6.56% (inactive) | 98.6 | 105 | -1.71% (inactive) | -10.3% (inactive)
COc1cccc(NC(=O)CSc2nnnn2C(C)C)c1 | 118 | 86.5% (inactive) | 118% (inactive) | 97.9% (inactive) | 103% (inactive) | 13.7% (inactive) | 89.7 | 103 | -3.65% (inactive) | 0.79% (inactive)
CC(C)(C)c1ccc2c(c1)OCC(C(=O)O)O2 (stereo not given) | 99.5 | 106% (inactive) | 99.5% (inactive) | 99.3% (inactive) | 106% (inactive) | 9.5% (inactive) | 96.3 | 106 | 0.55% (inactive) | -3.65% (inactive)
O=C(NCc1ccco1)c1c2c(nc3ccccc13)CCC2 | 108 | 80% (inactive) | 108% (inactive) | 82.4% (inactive) | 80.7% (inactive) | 3.16% (inactive) | 77.5 | 80.7 | -6.4% (inactive) | 3.23% (inactive)
COc1ccc(C(=O)N2CCN(C3CCCCC3)CC2)c(OC)c1 | 82.5 | 104% (inactive) | 82.5% (inactive) | 88.3% (inactive) | 95.3% (inactive) | 0.4% (inactive) | 94.9 | 95.3 | -2.53% (inactive) | 11.8% (inactive)
O=C(CN(c1ccccc1)S(=O)(=O)c1ccccc1)N1CCN(Cc2ccc3c(c2)OCO3)CC1 | 104 | 73% (inactive) | 104% (inactive) | 92.7% (inactive) | 96.9% (inactive) | 5.03% (inactive) | 91.8 | 96.9 | -6% (inactive) | 0.32% (inactive)
Cc1ccccc1-c1nc(CS(=O)(=O)CC(=O)N(C)C2CCCCC2)c(C)o1 | 108 | 104% (inactive) | 108% (inactive) | 90.9% (inactive) | 92.7% (inactive) | 0.46% (inactive) | 92.2 | 92.7 | 0.27% (inactive) | -5.08% (inactive)
Cc1nc2oc3c(NCc4ccccn4)ncnc3c2c2c1COC(C)(C)C2 | 90 | 89% (inactive) | 90% (inactive) | 85.9% (inactive) | 99.2% (inactive) | 7.06% (inactive) | 92.2 | 99.2 | -4.4% (inactive) | -1.59% (inactive)
CCOC(=O)c1c(N)nn(C(=O)C(C)C)c1-c1ccccc1 | 97 | 119% (inactive) | 97% (inactive) | 82.5% (inactive) | 109% (inactive) | 15% (inactive) | 94 | 109 | -5.95% (inactive) | -9.34% (inactive)
COc1cccc(OCCSc2nnc3sc4ccccc4n23)c1 | 86 | 98% (inactive) | 86% (inactive) | 106% (inactive) | 85.3% (inactive) | -6.48% (inactive) | 91.8 | 85.3 | 2.73% (inactive) | 0.66% (inactive)
OCc1nc2ccccc2n1CCCOc1ccccc1 | 80.5 | 102% (inactive) | 80.5% (inactive) | 90.6% (inactive) | 103% (inactive) | 16.7% (inactive) | 85.9 | 103 | -0.13% (inactive) | -0.83% (inactive)
Cc1ccccc1NS(=O)(=O)c1cc(C(=O)N2CCCC2)ccc1C | 108 | 91.5% (inactive) | 108% (inactive) | 82.9% (inactive) | 84.2% (inactive) | -4.14% (inactive) | 88.4 | 84.2 | -5.14% (inactive) | -8.25% (inactive)
c1ccc(CSCc2cn3ccsc3n2)cc1 | 93.5 | 95.5% (inactive) | 93.5% (inactive) | 104% (inactive) | 99.1% (inactive) | 14.5% (inactive) | 84.6 | 99.1 | -0.27% (inactive) | -3.49% (inactive)
Cc1cc(Cn2ccnc2)c(C)cc1Cn1ccnc1 | 82 | 91.5% (inactive) | 82% (inactive) | 107% (inactive) | 101% (inactive) | 6.74% (inactive) | 94.1 | 101 | -3.6% (inactive) | -0.32% (inactive)
Cn1c(=O)c2c(nc(NCC3CCCO3)n2C)n(C)c1=O (stereo not given) | 102 | 104% (inactive) | 102% (inactive) | 105% (inactive) | 103% (inactive) | 7.24% (inactive) | 95.5 | 103 | -1.33% (inactive) | -3.11% (inactive)
